Measured values reported in ChEMBL document CHEMBL1141800, “Xenia diterpenoids from the formosan soft coral Xenia blumi” (2005).
Converted amounts (≈) assume the structure as drawn.

Key:
P388 = test: Cytotoxicity against mouse P388 cells; assay type: functional; conditions: read-out: ED50 (the source's name)
How it was run: (§1)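 In vitro cytotoxicity assay against cultured HT-29 (human colon adenocarcinoma) and P-388 (mouse lymphocytic leukemia) cells; P-388 line was supplied by an outside academic lab. Potency is reported as ED50 in μg/mL.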

HT-29 = test: Cytotoxicity against human HT-29 cells; assay type: functional; conditions: read-out: ED50 (the source's name); how it was run: as §1

Structure (SMILES): C=C1CC[C@@](C)(C=O)CC[C@@H]2/C(=C\C=C\C(C)(C)O)COC(=O)[C@@H]12
- EC50 (P388): 3.3 µg/mL (≈ 9.93 µM)
- EC50 (HT-29): 4.6 µg/mL (≈ 13.8 µM)

Structure (SMILES): C=C1CC(=O)/C=C(/C)CC[C@@H]2/C(=C/C=C/C(C)(C)O)C(=O)OC[C@@H]12
- EC50 (P388): 0.2 µg/mL (≈ 0.605 µM)
- EC50 (HT-29): 0.5 µg/mL (≈ 1.51 µM)

Structure (SMILES): COC(=O)[C@@H]1[C@@H](/C(=C\C=C\C(C)(C)O)COC(C)=O)CC[C@@]2(C)C[C@]1(O)CC[C@H]2O
- EC50 (P388): > 20 µg/mL
- EC50 (HT-29): > 20 µg/mL

Structure (SMILES): C=C1CC[C@@H]2O[C@@]2(C)CC[C@@H]2C([C@@H](OC(C)=O)[C@H](C=C(C)C)OC(C)=O)=CO[C@H](OC(C)=O)[C@@H]12
- EC50 (P388): > 20 µg/mL
- EC50 (HT-29): > 20 µg/mL

Structure (SMILES): C=C1CC[C@@H]2O[C@@]2(C)CC[C@@H]2/C(=C/C=C/C(C)(C)O)C(=O)OC[C@@H]12
- EC50 (P388): 4.7 µg/mL (≈ 14.1 µM)
- EC50 (HT-29): 5.6 µg/mL (≈ 16.8 µM)

Structure (SMILES): C=C1CC[C@@H]2O[C@@]2(C)CC[C@@H]2/C(=C\C=C\C(C)(C)O)C(=O)OC[C@@H]12
- EC50 (P388): 6.9 µg/mL (≈ 20.8 µM)
- EC50 (HT-29): 8.6 µg/mL (≈ 25.9 µM)

Structure (SMILES): C=C1CC/C=C(\C)CC[C@@H]2/C(=C/C=C/C(C)(C)O)C(=O)OC[C@@H]12
- EC50 (P388): > 20 µg/mL
- EC50 (HT-29): 8.7 µg/mL (≈ 27.5 µM)

Structure (SMILES): C=C1CC[C@H](O)C(=C)CC[C@@H]2/C(=C\C=C\C(C)(C)O)COC(=O)[C@@H]12
- EC50 (P388): 3.7 µg/mL (≈ 11.1 µM)
- EC50 (HT-29): 4.9 µg/mL (≈ 14.7 µM)
